ASAP1 GAP inh: inhibitors of human ASAP1 ArfGAP activity; ASAP1-stimulated ARF1 GTP hydrolysis, GDP FP detection; inhibition, % at 16.5 µM; 360,000 compounds, 0.19% hits; Q9ULH1; in the data active = inhibition above about 25%;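 note: 0% = vehicle with enzyme and substrate and 100% = no enzyme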
ARFGAP1 inh: inhibits rat ARF GTPase activating protein 1 | inhibition, % at 16.5 µM | 360,000 compounds, 0.26% hits | Arfgap1-stimulated ARF1 GTP hydrolysis, GDP FP detection;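 active = inhibition above a per-plate limit, mean inhibition of low control wells plus 3 SD, cut at about 25% in these data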;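 note: 0% = DMSO wells with enzyme and 100% = wells lacking Arfgap1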
Target sequence (Q62848 1-136 limits assumed): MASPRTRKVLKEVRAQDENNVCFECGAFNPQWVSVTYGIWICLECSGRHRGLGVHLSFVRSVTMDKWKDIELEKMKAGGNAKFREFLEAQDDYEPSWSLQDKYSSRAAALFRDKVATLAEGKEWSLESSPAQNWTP
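material = rat Arfgap1 catalytic domain, aa 1-136 | also added = human ARF1(Δ1-17)-GTP substrate | compound dosing = one concentration, 16.5 µM, DMSO 1.26% | times = GTP hydrolysis reaction 2 h at 25 °C | measured by = FP, GDP Alexa 633 tracer displaced from anti-GDP antibody, 620/688 nm | evaluation = percent inhibition of Arfgap1-stimulated GTP hydrolysis | replication = single well per compound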
FGF22 binding: FGF22 (human) thermal shift binding. Q9HCT0. recombinant FGF22 thermal shift, SYPRO orange fluorescence; percent of sucrose octasulfate shift, DMSO zero. activity (Tm shift, normalised), % at 9.99 µM. 340,000 compounds, 1.5% hits. AID 651658;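 active = mean Tm shift, scaled 0 neutral to 100 positive control, at about 1.3% or above, every replicate too, limit read from the data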
Target sequence (Q9HCT0 whole entry, looked up): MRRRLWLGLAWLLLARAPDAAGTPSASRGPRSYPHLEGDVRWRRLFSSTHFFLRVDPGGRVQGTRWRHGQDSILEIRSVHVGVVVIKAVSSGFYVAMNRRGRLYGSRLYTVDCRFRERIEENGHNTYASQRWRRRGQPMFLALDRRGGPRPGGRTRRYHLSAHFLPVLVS
Efflux pump inh: antifungal efflux pump inhibition, Nile Red retention; S. cerevisiae Candida pump triplex; 330,000 compounds, 0.44% hits; inhibition, % at 10 µM;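 active = plate passing quality check with inhibition over a set limit, or well fluorescence over plate mean plus 4 SD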;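 note: Nile Red retained in pooled yeast measured as flow cytometry median fluorescence; 0% = buffer negative control and 100% = Enniatin B positive control; higher means more Nile Red kept so more efflux inhibition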
Rtt109 HAT inh: blocks Candida albicans Rtt109/Vps75 acetyltransferase activity. Q5AAJ8. purified Rtt109/Vps75, ThioGlo CoA-SH fluorescence, 4 h. inhibition, % at 34.9 µM. 330,000 compounds, 0.16% hits;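 active = inhibition of at least 50% in every replicate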
Target sequence (Q5AAJ8 whole entry, looked up): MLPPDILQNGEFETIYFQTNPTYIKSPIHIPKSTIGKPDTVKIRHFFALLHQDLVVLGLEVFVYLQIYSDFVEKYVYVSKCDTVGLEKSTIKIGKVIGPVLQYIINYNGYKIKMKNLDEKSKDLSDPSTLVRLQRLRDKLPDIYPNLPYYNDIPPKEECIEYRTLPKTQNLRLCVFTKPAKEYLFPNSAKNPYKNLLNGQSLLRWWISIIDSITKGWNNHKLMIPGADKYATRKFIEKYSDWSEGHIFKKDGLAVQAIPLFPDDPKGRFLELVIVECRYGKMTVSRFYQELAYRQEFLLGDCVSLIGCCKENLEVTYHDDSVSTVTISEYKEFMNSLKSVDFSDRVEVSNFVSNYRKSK
ARFGAP1 inh conf: confirmation of rat ARFGAP1 inhibitors; inhibition, % at 16.5 µM; 890 compounds, 30% hits; ARFGAP1-stimulated ARF1 GTP hydrolysis, GDP tracer FP; shares compounds with ARFGAP1 inh; AID 651608;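 active = average inhibition over triplicates above the hit cutoff set in the earlier primary screen, cut at about 25% in these data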;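 note: 0% = Arfgap1 plus ARF1-GTP with DMSO and 100% = wells lacking Arfgap1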
Starred values were filed as active, the others as inactive; x = no result shown. In the library only some 1.9% were active in any assay of this set; here they are far more common.

SMILES | ASAP1 GAP inh | ARFGAP1 inh | FGF22 binding | Efflux pump inh | Rtt109 HAT inh | ARFGAP1 inh conf
O=C(NCc1ccccc1C(F)(F)F)C1CC(c2ccc(C(F)(F)F)cc2)=NO1 (stereo unspecified) | -4.4 | 28.1* | 0.0 | -0.1 | -0.9 | 6.9
O=C(Nc1cc([N+](=O)[O-])ccc1Cl)c1cccnc1 | -10.4 | 25.1* | 0.3 | -0.2 | -2.4 | 3.6
O=c1cc(Nc2ccc3c(c2)OCCO3)[nH]c(=O)n1Cc1ccc(F)cc1 | -4.5 | 26.9* | -0.1 | 0.0 | 1.2 | -1.8
COc1ccc(-n2c(=S)[nH]c3cc(C(=O)Nc4ccc(F)cc4)ccc3c2=O)c(OC)c1 | 15.6 | 25.5* | -0.3 | -0.1 | 9.2 | 12.9
O=C(COC(=O)c1ccc([N+](=O)[O-])cc1)NC12CC3CC(CC(C3)C1)C2 | -7.6 | 25.8* | 0.0 | 0.1 | -0.8 | -5.1
Cc1cc(C)n2nc(SCC(=O)N/N=C/c3ccccc3F)nc2n1 | 4.1 | 26.7* | 0.1 | -0.1 | 6.6 | -0.1
NC(Cc1ccc(C(F)(F)F)cc1)c1csc(NC(=O)Nc2ccccc2Cc2ccccc2)n1 (stereo unspecified) | -5.1 | 32.8* | -0.1 | x | x | 10.9
O=C(N/N=C/c1ccc([N+](=O)[O-])o1)c1cc2ccccc2o1 | 4.6 | -4.8 | 0.0 | 0.0 | -6.5 | x
CCOc1cc(/C=C/C(=O)Nc2ccc(C(=O)NCCN(CC)CC)cc2)ccc1OCC(C)C | 22.0 | 27.6* | 0.3 | 0.2 | 34.1 | 25.6*
COc1ccccc1C(=O)Nc1ccncc1 | -6.7 | -3.6 | -0.1 | -0.1 | -3.7 | x
COc1ccc(NC(=O)Nc2ccc3c(c2)C(=O)N([C@@H](C)CO)C[C@@H](C)[C@@H](CN(C)C(=O)Nc2ccc(OC)cc2)O3)cc1 | x | x | -0.4 | x | x | x
CCOc1cc(/C=N/n2c(C)nc3sc(C)c(C)c3c2=O)ccc1O | -4.2 | 6.3 | 0.0 | 0.0 | -5.9 | x
Cc1cc2[nH]c(=O)c(=O)[nH]c2cc1S(=O)(=O)N1CCC(C)CC1 | -3.5 | 32.1* | -0.2 | -0.1 | -7.1 | 7.8
CCCC(C(=O)Nc1ccc(S(=O)(=O)Nc2ncccn2)cc1)c1ccccc1 (stereo unspecified) | -5.1 | -17.5 | -0.2 | 0.0 | 2.6 | x
CCC1Nc2ncnc(N3CCCCC3)c2N(Cc2ccc(Cl)cc2)C1=O (stereo unspecified) | -5.8 | 29.2* | -0.1 | 0.2 | 6.1 | 1.2
Cc1ccc(S(=O)(=O)N2CCC(=O)N(CCOC(=O)Nc3ccc(C)c(C)c3)CC2)cc1 | 13.1 | 35.0* | -0.1 | 0.0 | 10.1 | 0.5
CC(C)CCC(CCNCc1ccccn1)c1ccc(Cl)cc1 (stereo unspecified) | 4.3 | 30.9* | -0.4 | 0.4 | -1.1 | -9.0
O=C(CNS(=O)(=O)c1ccc(Br)cc1)N1CCN(c2ccc(F)cc2)CC1 | 8.5 | 27.7* | x | 0.3 | 9.6 | 2.5
O=C(N/N=C/c1ccccn1)c1cc(-c2ccc3ccccc3c2)n[nH]1 | 14.4 | 29.4* | 0.1 | -0.5 | -0.3 | 100.5*
Cc1nn(C(C)C(=O)NCc2ccco2)c(=O)c2nn(-c3ccccc3)c(C)c12 (stereo unspecified) | -3.6 | -6.8 | -0.2 | 0.0 | -0.7 | x
Cc1ccc(NC(=O)C2CCCN2C(=O)NC2CCCCC2)cc1C (stereo unspecified) | 1.0 | 13.0 | 0.3 | -0.1 | -1.3 | x
Cc1cc(O)cc(C)c1Cl | 7.5 | 12.3 | -0.1 | -0.1 | 3.0 | x
CCOc1ccc(C(=O)Nc2ccc3c(c2)OCO3)cc1OCC | 1.9 | -6.2 | x | 0.1 | -2.0 | x
CCOC(=O)N(C)c1c(CC)nc2c(OCc3ccccc3OC)cccn12 | -3.1 | 0.3 | 0.0 | x | x | x
Cc1cnc(CNC(=O)CC2C(=O)NCCN2Cc2ccccc2F)cn1 (stereo unspecified) | 1.0 | 5.1 | -0.7 | 0.0 | -5.1 | x
SMILES | ASAP1 GAP inh | ARFGAP1 inh | FGF22 binding | Efflux pump inh | Rtt109 HAT inh | ARFGAP1 inh conf
CC(C)COC(=O)N(C)C[C@@H]1OCc2cnnn2CCCC(=O)N([C@H](C)CO)C[C@H]1C | 12.5 | 16.3 | -0.1 | x | x | x
O=C(N/N=C/C(Cl)=C/c1ccccc1)c1ccc2c(c1)OCO2 | 23.3 | 28.9* | 0.3 | -0.1 | 5.5 | 36.0*
CCN(CC)c1ccc(C(=C2C=CC(=[N+](CC)CC)C=C2)c2ccc(N(CC)CC)cc2)cc1 | 18.2 | 35.8* | x | x | 11.9 | 23.8
O=C(COc1ccc(C(=S)N2CCCC2)cc1)Nc1ccccc1C(F)(F)F | 1.4 | 8.6 | 0.1 | -0.1 | -1.6 | x
O=C(c1ccncc1)N1CCN(S(=O)(=O)c2cccc(Cl)c2)CC1 | -7.1 | 26.7* | 0.1 | -0.1 | -6.9 | 0.3
COc1ccc2c(c1)C(c1ccc(C)o1)=NNC(c1cccnc1)=N2 | -6.1 | 25.2* | 0.0 | 0.3 | 6.8 | 1.4
Cc1noc(C)c1NC(=O)N(C)C[C@@H]1OCCCC[C@@H](C)Oc2ccc(NC(=O)Nc3ccccc3)cc2C(=O)N([C@H](C)CO)C[C@H]1C | x | x | 0.5 | x | x | x
COc1ccc(/C=C2/N=C3CCCCCN3C2=O)cc1OC | 11.1 | 17.4 | x | 1.4 | 4.9 | x
COc1ccc([C@H]2C[C@@H](n3cc(COC(=O)c4ccccc4)nn3)[C@H](O)CN2C(=O)C2CCCCC2)cc1 | 3.3 | 26.2* | 0.5 | x | x | 0.9
O=C(COc1ccc2ccccc2c1)NNC(=O)C(=O)Nc1ccccc1 | 11.2 | 12.6 | -0.1 | 0.3 | 42.5 | x
COC(=O)c1c(C)[nH]c(C)c1-c1ccccc1 | 10.1 | 24.8* | x | 0.0 | 3.4 | 6.6
Nc1cccc(C(=O)Nc2ccc3nc(-c4cccnc4)[nH]c3c2)c1 | 8.2 | 29.0* | -0.4 | 0.0 | 2.6 | 8.4
CCOc1ccc(C(CC(=O)O)NC(=O)c2sc3ccccc3c2Cl)cc1 (stereo unspecified) | 7.2 | 2.7 | 42.8 | -0.1 | -1.0 | x
CC(C)(C)CN1C(N)=NC[C@H]1Cc1ccc(O)cc1 | 0.2 | 1.1 | 0.0 | 0.5 | -6.3 | x
O=C(c1ccc2c(c1)OCO2)N1CCC2(CC1)Oc1ccc(F)cc1C(=O)C21CC(c2cccnc2)=NO1 (stereo unspecified) | -1.9 | -7.8 | -0.2 | 0.1 | 6.7 | x
CC(=O)N1CCc2c(sc(NC(=O)c3ccc(S(=O)(=O)N(C)CC4CCCO4)cc3)c2C(N)=O)C1 (stereo unspecified) | 4.1 | 28.9* | -0.2 | x | x | 0.6
O=C(O)C1CCN(C(=O)CSc2nc3ccccc3c(=O)n2Cc2ccccc2)CC1 | 15.1 | 9.0 | -0.2 | -0.2 | -10.7 | x
O=C(CC1c2cc(F)ccc2C=C(c2ccsc2)N1c1ccc(C#CCCO)cc1)c1ccco1 (stereo unspecified) | 10.4 | 25.0* | -0.1 | x | x | -0.5
COc1ccc(-n2nc(C(=O)NCC(=O)Nc3cccc(Cl)c3)c3ccccc3c2=O)cc1OC | 5.8 | 28.3* | 0.1 | -0.1 | -2.9 | 24.9*
O=C(NC(=S)N1CCCCC1)C12CC3CC(CC(C3)C1)C2 | -4.7 | 0.9 | x | -0.1 | -1.5 | x
COc1cc(O)c(CC=C(C)C)c(O)c1C(=O)CCc1ccc(O)cc1 | 15.9 | 28.6* | 0.9 | 0.0 | 0.7 | 28.6*
C=CCOc1ccc(/C=C/C(=O)Nc2ccc(C(=O)NC)cc2)cc1 | 18.6 | 28.8* | 0.4 | 0.1 | 16.1 | 36.7*
Cc1ccc(NC(=O)CSc2nnc(CNC(=O)C34CC5CC(CC(C5)C3)C4)n2-c2ccc(F)cc2)cc1 | -2.2 | 28.6* | x | 0.8 | 1.3 | 4.1
